Here are results for twelve compounds from ChEMBL document CHEMBL1138631, “Synthesis and amine transporter affinities of novel phenyltropane derivatives as potential positron emission tomography (PET) imaging agents” (Bioorg Med Chem Lett, 2004).

A value given as a limit tells only on which side of the number the result lay.

Chain of Sodium-dependent serotonin transporter (P31652 whole entry): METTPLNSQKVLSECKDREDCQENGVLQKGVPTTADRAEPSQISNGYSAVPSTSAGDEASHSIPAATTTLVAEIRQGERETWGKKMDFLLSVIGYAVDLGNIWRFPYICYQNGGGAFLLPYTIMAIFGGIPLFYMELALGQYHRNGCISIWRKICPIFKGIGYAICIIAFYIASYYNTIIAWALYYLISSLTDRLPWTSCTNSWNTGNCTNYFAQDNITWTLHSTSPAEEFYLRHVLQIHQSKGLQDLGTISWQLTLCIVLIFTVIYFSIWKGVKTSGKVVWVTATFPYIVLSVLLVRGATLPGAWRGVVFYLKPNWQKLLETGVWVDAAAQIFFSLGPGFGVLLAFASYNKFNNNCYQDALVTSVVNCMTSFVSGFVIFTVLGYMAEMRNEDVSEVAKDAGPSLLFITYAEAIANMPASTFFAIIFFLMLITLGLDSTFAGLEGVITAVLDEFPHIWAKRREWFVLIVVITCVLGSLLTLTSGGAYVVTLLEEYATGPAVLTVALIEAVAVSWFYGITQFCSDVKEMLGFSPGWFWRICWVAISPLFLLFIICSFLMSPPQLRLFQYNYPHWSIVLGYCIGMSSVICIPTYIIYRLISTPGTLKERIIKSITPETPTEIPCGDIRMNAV
Chain of Norepinephrine transporter (Q9WTR4 whole entry): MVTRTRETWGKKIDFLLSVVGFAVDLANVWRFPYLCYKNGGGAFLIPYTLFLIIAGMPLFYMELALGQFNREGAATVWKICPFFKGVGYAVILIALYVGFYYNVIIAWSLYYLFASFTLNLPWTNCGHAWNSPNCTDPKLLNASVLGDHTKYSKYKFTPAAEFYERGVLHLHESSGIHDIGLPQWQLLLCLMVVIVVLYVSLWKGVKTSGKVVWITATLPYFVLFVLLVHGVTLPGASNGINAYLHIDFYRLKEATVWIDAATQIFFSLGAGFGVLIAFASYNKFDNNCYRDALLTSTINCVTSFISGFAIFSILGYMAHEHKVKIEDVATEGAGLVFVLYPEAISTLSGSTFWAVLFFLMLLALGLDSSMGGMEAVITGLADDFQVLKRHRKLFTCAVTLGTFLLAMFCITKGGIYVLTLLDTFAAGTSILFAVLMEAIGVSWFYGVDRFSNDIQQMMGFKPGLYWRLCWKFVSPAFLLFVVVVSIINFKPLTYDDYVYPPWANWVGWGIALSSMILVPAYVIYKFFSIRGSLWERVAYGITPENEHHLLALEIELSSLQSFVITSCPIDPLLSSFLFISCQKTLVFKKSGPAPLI
Chain of Monoamine transporters; serotonin & dopamine (Rattus norvegicus) (P23977 whole entry, looked up): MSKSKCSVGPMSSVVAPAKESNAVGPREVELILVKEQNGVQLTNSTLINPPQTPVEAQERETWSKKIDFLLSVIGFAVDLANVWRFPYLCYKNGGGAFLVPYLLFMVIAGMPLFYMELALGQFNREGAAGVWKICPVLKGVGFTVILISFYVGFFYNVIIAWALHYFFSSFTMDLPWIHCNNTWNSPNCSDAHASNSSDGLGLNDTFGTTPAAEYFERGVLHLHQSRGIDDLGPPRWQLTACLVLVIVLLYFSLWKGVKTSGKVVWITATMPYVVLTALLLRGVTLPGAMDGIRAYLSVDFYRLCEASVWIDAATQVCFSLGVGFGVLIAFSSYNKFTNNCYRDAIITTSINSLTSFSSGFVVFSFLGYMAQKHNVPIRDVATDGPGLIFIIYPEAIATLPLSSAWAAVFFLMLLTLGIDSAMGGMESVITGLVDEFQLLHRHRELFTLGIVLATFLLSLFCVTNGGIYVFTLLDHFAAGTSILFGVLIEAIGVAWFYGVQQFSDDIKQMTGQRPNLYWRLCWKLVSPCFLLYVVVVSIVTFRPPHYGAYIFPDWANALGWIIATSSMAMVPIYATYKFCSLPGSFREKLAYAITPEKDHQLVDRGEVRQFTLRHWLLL
Chain of Monoamine transporters; serotonin & dopamine (Rattus norvegicus) (P31652 whole entry, looked up): as the sequence (P31652 whole entry) above

The first assay has as its target Monoamine transporters; serotonin & dopamine (Rattus norvegicus) (UniProt P31652+P23977). Description: Ratio of Ki for dopamine and serotonin transporters. It is filed as protein assay. The gist of the method: (§1)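 Selectivity calculated as Ki at SERT or NET divided by Ki at DAT. Ki values came from radioligand competition assays with tritiated ligands selective for each transporter in rat forebrain tissue preparations. A ratio above 1.0 means preference for DAT.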
Turning to `O=C(OCCF)C1C(c2ccc(Br)cc2)CC2CCC1N2CCCF` (stereo not given), the Selectivity is 1.72.
With `COC(=O)C1C(c2ccc(Br)cc2)CC2CCC1N2C` (stereo not given), the Selectivity was 0.06.
Same read-out and setting: in the case of `O=C(OCCCF)C1C2CCC(CC1c1ccc(Br)cc1)N2` (stereo not given) it was 0.42; in that of `CN1C2CCC1C(C(=O)OCCF)C(c1ccc(I)cc1)C2` (stereo not given), 4.3; in that of `CN1C2CCC1C(C(=O)NCCF)C(c1ccc(I)cc1)C2` (stereo not given), 0.69.
In the case of `CN1C2CCC1C(C(=O)OCCF)C(c1ccc(Br)cc1)C2` (stereo not given), the Selectivity came out at 2.19.
Turning to `O=C(OCCF)C1C2CCC(CC1c1ccc(Br)cc1)N2` (stereo not given), the Selectivity was found to be 0.42.
On to `COC(=O)C1C(c2ccc(Br)cc2)CC2CCC1N2CCCF` (stereo not given), for which the Selectivity was 10.9.
Still for that read-out and setting: the same measure for `O=C(OCCF)C1C2CCC(CC1c1ccc(I)cc1)N2` (stereo not given): 0.21; for `CN1C2CCC1C(C(=O)OCCCF)C(c1ccc(Br)cc1)C2` (stereo not given): 1.5.
Same read-out and setting: in the case of `CN1C2CCC1C(C(=O)NCCF)C(c1ccc(Br)cc1)C2` (stereo not given) it was 1.51.

A further assay addresses Sodium-dependent serotonin transporter (Rattus norvegicus, UniProt P31652). Description: Displacement of [3H]cyanoimiprimine from serotonin transporter of rat cerebral cortical homogenate. A digest of the protocol: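 Rat cerebral cortical homogenates incubated with 0.71 nM [3H]cyanoimiprimine in a radioligand competition binding assay; affinity expressed as Ki in nM.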
Background: Displacement assays read how much labelled ligand stays bound in the presence of the test substance.
As usually defined, the Ki is a dissociation constant, usually derived from enzyme kinetics or from competition with a known ligand. Lower therefore signals tighter binding. Compound `O=C(OCCF)C1C(c2ccc(Br)cc2)CC2CCC1N2CCCF` (stereo not given) had a Ki of 18.3 nM.
Still for that read-out and setting: in the case of `COC(=O)C1C(c2ccc(Br)cc2)CC2CCC1N2C` (stereo not given) it was 4.95 nM; in that of `O=C(OCCCF)C1C2CCC(CC1c1ccc(Br)cc1)N2` (stereo not given), 0.3 nM.
On the same count and under the same terms, in the case of `CN1C2CCC1C(C(=O)OCCF)C(c1ccc(I)cc1)C2` (stereo not given) it was 4.02 nM.
The compound `CN1C2CCC1C(C(=O)NCCF)C(c1ccc(I)cc1)C2` (stereo not given) came in with a Ki of 30.8 nM.
Same read-out and setting: in the case of `CN1C2CCC1C(C(=O)OCCF)C(c1ccc(Br)cc1)C2` (stereo not given) it was 5.1 nM; in that of `O=C(OCCF)C1C2CCC(CC1c1ccc(Br)cc1)N2` (stereo not given), 0.24 nM.
On the same count and under the same terms, the same measure for `O=C(OCCF)C1C2CCC(CC1c1ccc(I)cc1)N2` (stereo not given): 0.18 nM.
The same measure, in the same setting: in the case of `CN1C2CCC1C(C(=O)OCCCF)C(c1ccc(Br)cc1)C2` (stereo not given) it was 2.86 nM; in that of `CN1C2CCC1C(C(=O)NCCF)C(c1ccc(Br)cc1)C2` (stereo not given), 38.7 nM; in that of `COC(=O)C1C2CCC(CC1c1ccc(Br)cc1)N2` (stereo not given), 0.95 nM.

Another assay deals with Sodium-dependent dopamine transporter (Rattus norvegicus, UniProt P23977). Put plainly: Displacement of [3H]CIT from dopamine transporter of rat striatal homogenate.
Chain of Sodium-dependent dopamine transporter (Rattus norvegicus, UniProt P23977) (P23977 whole entry): as the sequence (P23977 whole entry, looked up) above
`O=C(OCCF)C1C(c2ccc(Br)cc2)CC2CCC1N2CCCF` (stereo not given): the Ki amounted to 10.6 nM.
Regarding `COC(=O)C1C(c2ccc(Br)cc2)CC2CCC1N2C` (stereo not given), the affinity, expressed as Ki, was 0.3 nM.
For the compound `O=C(OCCCF)C1C2CCC(CC1c1ccc(Br)cc1)N2` (stereo not given), the affinity, expressed as Ki, was 0.72 nM.
`CN1C2CCC1C(C(=O)NCCF)C(c1ccc(I)cc1)C2` (stereo not given) had a Ki of 44.5 nM.
On to `CN1C2CCC1C(C(=O)OCCF)C(c1ccc(Br)cc1)C2` (stereo not given), for which the affinity corresponds to a Ki of 2.33 nM.
On the same count and under the same terms, the same measure for `O=C(OCCF)C1C2CCC(CC1c1ccc(Br)cc1)N2` (stereo not given): 0.57 nM.
Still for that read-out and setting: the same measure for `O=C(OCCF)C1C2CCC(CC1c1ccc(I)cc1)N2` (stereo not given): 0.85 nM.
The compound `CN1C2CCC1C(C(=O)OCCCF)C(c1ccc(Br)cc1)C2` (stereo not given) yielded a Ki of 1.91 nM.
For the compound `CN1C2CCC1C(C(=O)NCCF)C(c1ccc(Br)cc1)C2` (stereo not given), the inhibition constant (Ki) was found to be 25.7 nM.
Regarding `COC(=O)C1C2CCC(CC1c1ccc(Br)cc1)N2` (stereo not given), the affinity, expressed as Ki, was 0.52 nM.

A further assay has as its target Norepinephrine transporter (Rattus norvegicus, UniProt Q9WTR4). Description: Displacement of [3H]-nisoxetine from norepinephrine transporter of rat cerebral corticex homogenate. A digest of the protocol:
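Competition binding in rat cerebral cortical homogenates incubated with 0.35 nM [3H]nisoxetine; Ki reported in nM.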
Take `O=C(OCCF)C1C(c2ccc(Br)cc2)CC2CCC1N2CCCF` (stereo not given): the Ki was found to be 2.03 nM.
On the same count and under the same terms, the same measure for `COC(=O)C1C(c2ccc(Br)cc2)CC2CCC1N2C` (stereo not given): 15.3 nM; for `O=C(OCCCF)C1C2CCC(CC1c1ccc(Br)cc1)N2` (stereo not given): 8.85 nM; for `CN1C2CCC1C(C(=O)OCCF)C(c1ccc(I)cc1)C2` (stereo not given): 116 nM.
In turn, `CN1C2CCC1C(C(=O)NCCF)C(c1ccc(I)cc1)C2` (stereo not given) returned a Ki greater than 10000 nM.
`CN1C2CCC1C(C(=O)OCCF)C(c1ccc(Br)cc1)C2` (stereo not given): the affinity, expressed as Ki, was 280 nM.
Still for that read-out and setting: the same measure for `O=C(OCCF)C1C2CCC(CC1c1ccc(Br)cc1)N2` (stereo not given): 15.2 nM; for `CN1C2CCC1C(C(=O)OCCCF)C(c1ccc(Br)cc1)C2` (stereo not given): 244 nM.
In the case of `COC(=O)C1C2CCC(CC1c1ccc(Br)cc1)N2` (stereo not given), affinity was put at a Ki of 1.02 nM.

A further assay addresses Monoamine transporters; Norepininephrine & dopamine (Rattus norvegicus) (UniProt P23977+Q9WTR4). Description: Ratio of Ki for dopamine and norepinephrine transporters. It is filed as protein assay. A digest of the protocol:
as §1
Regarding `O=C(OCCF)C1C(c2ccc(Br)cc2)CC2CCC1N2CCCF` (stereo not given), the Selectivity worked out at 0.19.
Still for that read-out and setting: in the case of `COC(=O)C1C(c2ccc(Br)cc2)CC2CCC1N2C` (stereo not given) it was 0.02; in that of `O=C(OCCCF)C1C2CCC(CC1c1ccc(Br)cc1)N2` (stereo not given), 12.3.
For the compound `CN1C2CCC1C(C(=O)OCCF)C(c1ccc(I)cc1)C2` (stereo not given), the Selectivity was 125.
Take `CN1C2CCC1C(C(=O)NCCF)C(c1ccc(I)cc1)C2` (stereo not given): the Selectivity was greater than 225.
In the case of `CN1C2CCC1C(C(=O)OCCF)C(c1ccc(Br)cc1)C2` (stereo not given), the Selectivity came to 120.
On the same count and under the same terms, in the case of `O=C(OCCF)C1C2CCC(CC1c1ccc(Br)cc1)N2` (stereo not given) it was 26.7; in that of `COC(=O)C1C(c2ccc(Br)cc2)CC2CCC1N2CCCF` (stereo not given), 58.9.
As to `CN1C2CCC1C(C(=O)OCCCF)C(c1ccc(Br)cc1)C2` (stereo not given), the Selectivity was found to be 128.

The target in another assay is Sodium-dependent dopamine transporter (Homo sapiens, UniProt Q01959). Description: Inhibition of [18F]PET binding to dopamine transporter of human brain.
Chain of Sodium-dependent dopamine transporter (Homo sapiens, UniProt Q01959) (Q01959 whole entry): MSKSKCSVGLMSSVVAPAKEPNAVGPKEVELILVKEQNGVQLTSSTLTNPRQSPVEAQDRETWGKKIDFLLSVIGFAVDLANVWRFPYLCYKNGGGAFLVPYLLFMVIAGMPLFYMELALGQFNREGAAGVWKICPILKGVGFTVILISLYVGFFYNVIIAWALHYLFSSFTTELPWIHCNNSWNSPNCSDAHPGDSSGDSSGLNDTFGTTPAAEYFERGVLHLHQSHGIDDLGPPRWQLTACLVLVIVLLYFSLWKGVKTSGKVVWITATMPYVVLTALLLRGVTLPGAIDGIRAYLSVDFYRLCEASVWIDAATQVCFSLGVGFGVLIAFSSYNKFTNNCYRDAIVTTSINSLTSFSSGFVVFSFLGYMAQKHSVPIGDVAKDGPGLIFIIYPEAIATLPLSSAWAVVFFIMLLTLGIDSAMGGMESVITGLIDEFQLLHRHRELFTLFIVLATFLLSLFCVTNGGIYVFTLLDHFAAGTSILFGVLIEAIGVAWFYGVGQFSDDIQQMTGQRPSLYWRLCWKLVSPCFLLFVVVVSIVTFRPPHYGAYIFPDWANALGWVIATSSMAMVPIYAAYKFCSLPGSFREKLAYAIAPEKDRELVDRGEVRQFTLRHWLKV
Compound `O=C(OCCCF)C1C2CCC(CC1c1ccc(Br)cc1)N2` (stereo not given) showed a Ki of 5 nM.
Still for that read-out and setting: in the case of `CN1C2CCC1C(C(=O)OCCF)C(c1ccc(Br)cc1)C2` (stereo not given) it was 5 nM.
`O=C(OCCF)C1C2CCC(CC1c1ccc(Br)cc1)N2` (stereo not given) yielded a Ki of 5 nM.
Compound `O=C(OCCF)C1C2CCC(CC1c1ccc(I)cc1)N2` (stereo not given) showed a Ki of 5 nM.
The compound `CN1C2CCC1C(C(=O)OCCCF)C(c1ccc(Br)cc1)C2` (stereo not given) returned a Ki of 5 nM.
